Measured values taken from ChEMBL document CHEMBL2163269, “Double-headed sulfur-linked amino acids as first inhibitors for betaine-homocysteine S-methyltransferase 2” (J Med Chem, 2012).
pIC50, pKi: −log10 of the molar value. Active and inactive are the calls of the source. The rule behind the calls is not given here.

Tests used:
[1] = biological target: T1, S-methylmethionine--homocysteine S-methyltransferase BHMT2 (Homo sapiens) (UniProt Q9H2M3); assay: Inhibition of recombinant human BHMT2 expressed in Escherichia coli […] at 20 uM
T1 sequence (whole entry): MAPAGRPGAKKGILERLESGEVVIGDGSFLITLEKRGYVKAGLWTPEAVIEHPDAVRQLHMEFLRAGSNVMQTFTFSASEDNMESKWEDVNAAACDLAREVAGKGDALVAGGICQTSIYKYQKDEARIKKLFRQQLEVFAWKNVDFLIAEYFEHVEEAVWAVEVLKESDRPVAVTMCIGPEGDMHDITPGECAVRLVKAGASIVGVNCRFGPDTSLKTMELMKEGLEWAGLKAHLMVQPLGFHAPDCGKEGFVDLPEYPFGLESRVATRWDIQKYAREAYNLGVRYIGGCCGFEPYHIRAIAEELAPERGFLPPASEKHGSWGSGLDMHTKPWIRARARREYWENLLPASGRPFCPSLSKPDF
Method in brief: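 BHMT-2 copurified with BHMT, 0.2–1 μM total protein. Reaction: 0.25 mM SMM (0.3 μCi), 2.5 mM D,L-Hcy, 0.2 mM ZnCl2, 0.1% β-mercaptoethanol, 50 mM Tris/HCl pH 7.5, 60 min at 37 °C. Methanol stop, product isolated on Dowex 1×4. Percent inhibition at 20 μM, tetraplicates, means ± SEM.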

[2] = biological target: T2, Betaine--homocysteine S-methyltransferase 1 (Homo sapiens) (UniProt Q93088); assay: Inhibition of recombinant human BHMT expressed in Escherichia coli […] at 20 uM
T2 sequence (whole entry): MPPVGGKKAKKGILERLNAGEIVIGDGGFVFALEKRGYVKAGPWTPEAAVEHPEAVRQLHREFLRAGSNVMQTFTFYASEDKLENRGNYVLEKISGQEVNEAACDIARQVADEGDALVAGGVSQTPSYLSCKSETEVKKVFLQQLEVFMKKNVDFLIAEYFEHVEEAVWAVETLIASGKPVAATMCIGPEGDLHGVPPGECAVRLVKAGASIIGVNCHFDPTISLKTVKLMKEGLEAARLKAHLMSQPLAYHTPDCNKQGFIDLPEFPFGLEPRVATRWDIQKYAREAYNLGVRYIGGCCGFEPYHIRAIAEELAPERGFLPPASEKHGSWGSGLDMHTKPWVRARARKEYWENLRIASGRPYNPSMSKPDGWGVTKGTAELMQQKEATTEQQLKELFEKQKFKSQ
Method in brief: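 Human BHMT at 0.2 or 0.4 μM in 0.5 mL. 30 min at 37 °C, blanks without enzyme subtracted. Percent inhibition at 20 μM inhibitor in tetraplicates, means ± SEM.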

[3] = biological target: T3, S-methylmethionine--homocysteine S-methyltransferase BHMT2 (Homo sapiens, UniProt Q9H2M3); assay: Competitive inhibition of recombinant human BHMT2 expressed in Escherichia coli […] by Dixon plot method in presence of D,L-homocysteine; settings: read-out: Ki(app)
T3 sequence (Q9H2M3 whole entry): T1 sequence (whole entry)
Method in brief: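 BHMT-2 copurified with BHMT on chitin affinity. 0.2 mL reaction: 0.25 mM SMM (0.3 μCi), 0.2 mM ZnCl2, 0.1% β-mercaptoethanol, 50 mM Tris/HCl pH 7.5. D,L-Hcy varied 75–250 μM, inhibitor 0–300 nM. 60 min at 37 °C, methanol stop, Dowex 1×4 column. Triplicates, four separate measurements. Kiapp read from line intersection.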

[4] = biological target: T4, Betaine--homocysteine S-methyltransferase 1 (Homo sapiens, UniProt Q93088); assay: Inhibition of recombinant human BHMT expressed in Escherichia coli […]
T4 sequence (Q93088 whole entry): T2 sequence (whole entry)
Method in brief: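 Human BHMT at 0.2 or 0.4 μM in 0.5 mL. Mix: 2 mM 14C-betaine (0.15 μCi), 1 mM fresh D,L-Hcy, 50 mM Tris/HCl pH 7.5, 0.07% β-mercaptoethanol. 30 min at 37 °C, ice-water stop, no-enzyme blank subtracted. At least nine inhibitor concentrations, duplicates. IC50 by nonlinear regression, ±SEM from three independent runs.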

[5] = biological target: T3, S-methylmethionine--homocysteine S-methyltransferase BHMT2; assay: Inhibition of recombinant human BHMT2 expressed in Escherichia coli […]
Method in brief: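 BHMT-2 stabilized by copurification with BHMT, 0.2–1 μM total protein. 0.2 mL: 0.25 mM radiolabeled SMM (0.3 μCi), 2.5 mM D,L-Hcy, 0.2 mM ZnCl2, 0.1% β-mercaptoethanol, 50 mM Tris/HCl pH 7.5. 60 min at 37 °C, Dowex separation. At least nine inhibitor concentrations in duplicate. IC50 by nonlinear regression, ±SEM of three independent runs.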

Structure (SMILES)	inhibition [1]	inhibition [2]	pKi [3]	pIC50 [4]	pIC50 [5]
NC(CCSCCCCC(=O)O)C(=O)O (stereo not given)	inactive	Active	–	–	–
CC(CCSCC[C@H](N)C(=O)O)CCC(N)C(=O)O (mixture of isomers)	> 90%	28%	7.11	4.12	5.44
CC(C)(CCSCC[C@H](N)C(=O)O)CCC(N)C(=O)O (mixture of isomers)	–	Active	–	–	–

Second part, the compound after the results:

inhibition [1]	inhibition [2]	pKi [3]	pIC50 [4]	pIC50 [5]	Structure (SMILES)
60%	–	–	–	–	N[C@@H](CCSCCSCC[C@H](N)C(=O)O)C(=O)O
inactive	–	–	–	–	N[C@@H](CCSCSCC[C@H](N)C(=O)O)C(=O)O
